Measured values from ChEMBL document CHEMBL1149813, “Synthesis of 6-amino-1,4-dihydropyridines that prevent calcium overload and neuronal death” (2008).

Columns and labels:
SH-SY5Y [1] = assay: Neuroprotective activity against human SH-SY5Y cells assessed as reduction in H2O2-induced LDH release at 0.3 uM relative to control; assay type: functional; parameters: scale not given: the % may be the effect or the level left
SH-SY5Y [2] = assay: Neuroprotective activity against free radical-induced cell death in human SH-SY5Y cells at 0.3 uM in presence of H2O2 relative to control
SH-SY5Y [3] = assay: Neuroprotective activity against human SH-SY5Y cells assessed as reduction in K+-induced LDH release at 0.3 uM relative to control; assay type: functional; parameters: scale not given: the % may be the effect or the level left
Procedure, shortened: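 SH-SY5Y neuroblastoma cells maintained in DMEM with 10% FCS at 37 °C in 5% CO2, used at passages 3–16. Cells treated before confluence in serum-free DMEM. Cell death from Ca2+ overload induced by 70 mM K+, read as LDH release. Compounds tested at 0.3 (unit as printed); nimodipine as reference. Means ± SEM, at least three cultures in quadruplicate.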

SH-SY5Y [4] = assay: Neuroprotective activity against calcium overload-induced cell death in human SH-SY5Y cells at 0.3 uM in presence of K+ relative to control; assay type: functional
Procedure, shortened: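 SH-SY5Y cells (passages 3–16 after thawing) were grown in DMEM with 10% FCS, glutamine and penicillin/streptomycin at 37 °C in 5% CO2. They were treated with compound before confluence in serum-free DMEM and challenged with 70 mM K+. Read-out was the reduction in the increase of LDH released, relative to a drug-free control. Means ± SEM from at least three cultures in quadruplicate.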

SH-SY5Y [5] = assay: Blockade of high K+-induced increase in calcium uptake in human SH-SY5Y cells at 0.3 uM relative to control; assay type: functional

SMILES | Activity (SH-SY5Y [1]) | Activity (SH-SY5Y [2]) | Activity (SH-SY5Y [3]) | Activity (SH-SY5Y [4]) | Activity (SH-SY5Y [5])
CCOC(=O)C1=C(C)NC(N)=C(C#N)C1c1ccncc1 (stereo not given) | 66.7% | 46.7% | 70.5% | 43.3% | 32.6%
Cc1ccc(C2C(C#N)=C(N)NC3=C2C(=O)CC(C)(C)C3)cc1 (stereo not given) | 88.6% | 14.9% | 68.4% | 44.4% | 28.6%
CC1(C)CC(=O)C2=C(C1)NC(N)=C(C#N)C2c1ccncc1 (stereo not given) | 77.7% | 29.1% | 71.4% | 39.5% | 50.4%
COc1ccc(C2C(C#N)=C(N)NC3=C2C(=O)CC(C)(C)C3)cc1 (stereo not given) | 77.8% | 29% | 69.3% | 43.2% | 12.6%
CC1(C)CC(=O)C2=C(C1)NC(N)=C(C#N)C2c1ccc(F)cc1 (stereo not given) | 75.4% | 32.4% | 69.9% | 42.3% | 63.9%
CCOC(=O)C1=C(C)NC(N)=C(C#N)C1c1ccc(OC)c(OC)c1 (stereo not given) | 70.2% | 40.8% | 80.5% | 31.2% | 21.8%
CC1(C)CC(=O)C2=C(C1)NC(N)=C(C#N)C2c1ccccc1 (stereo not given) | 84.2% | 20.6% | 61.2% | 54.7% | 20.8%
CCOC(=O)C1=C(C)NC(N)=C(C#N)C1c1ccc([N+](=O)[O-])cc1 (stereo not given) | 83.4% | 23.1% | 68.9% | 45.7% | 17.6%
CCOC(=O)C1=C(C)NC(N)=C(C#N)C1c1ccccc1OC (stereo not given) | 88.4% | 15% | 78.2% | 31.5% | 24.3%
CCOC(=O)C1=C(C)NC(N)=C(C#N)C1c1cccc(OC)c1 (stereo not given) | 86.1% | 27.7% | 77.9% | 32.1% | 25%
CCOC(=O)C1=C(C)NC(N)=C(C#N)C1c1cccc([N+](=O)[O-])c1 (stereo not given) | 84.5% | 21.2% | 79.4% | 30.3% | 27.8%
CCOC(=O)C1=C(C)NC(N)=C(C#N)C1c1ccccc1 (stereo not given) | 86.7% | 17.3% | 76.26% | 34.1% | 34.03%
CCOC(=O)C1=C(C)NC(N)=C(C#N)C1c1ccc(F)cc1 (stereo not given) | 82.2% | 24.7% | 72.8% | 39.8% | 7.2%
CCOC(=O)C1=C(C)NC(N)=C(C#N)C1c1ccccc1C(F)(F)F (stereo not given) | 78.6% | 28.2% | 72.11% | 40.2% | 30.4%
CCOC(=O)C1=C(C)NC(N)=C(C#N)C1c1cccnc1 (stereo not given) | 84.5% | 21.2% | 70.5% | 43.4% | 14.1%
CCOC(=O)C1=C(C)NC(N)=C(C#N)C1c1ccc(-c2ccccc2)cc1 (stereo not given) | 80.3% | 26.2% | 90.9% | 12.9% | 23.9%
CCOC(=O)C1=C(C)NC(N)=C(C#N)C1c1ccc(OC)cc1 (stereo not given) | 77.7% | 31.3% | 89.9% | 14.4% | 11.8%
CCOC(=O)C1=C(C)NC(N)=C(C#N)C1c1ccc(C)cc1 (stereo not given) | 69.7% | 42.4% | 72.3% | 40.8% | 16.9%
CCOC(=O)C1=C(C)NC(N)=C(C#N)C1c1ccccc1[N+](=O)[O-] (stereo not given) | 98.8% | 1.6% | 71.11% | 42.6% | 16.1%
COCCOC(=O)C1=C(C)NC(C)=C(C(=O)OC(C)C)C1c1cccc([N+](=O)[O-])c1 (stereo not given) [NIMODIPINE] | 75.4% | 36.03% | 75% | 35.9% | 45.5%
